Paper PMC7127420 (European Journal of Medicinal Chemistry, 2008)
Read-outs that look alike come from different tables or passages of the source. Each block holds one compound with its values, some of them ahead of it.

What was measured:
[1] = tested on: human T-lymphocyte (CEM) cells; experiment: Cytostatic activity in mock-infected CEM cells; format: cell-based; conditions: concentration required to reduce mock-infected CEM cell viability by 50%
Summary of the method: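 Mock-infected CEM cell cultures were run alongside the HIV-infected CEM cultures. CC50 was the compound concentration inhibiting CEM cell proliferation by 50%.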

HIV-1(IIIB) [2] = conditions: ref [1], cited from earlier work; for EC50: read-out: EC50 HIV-1(IIIB), CEM cells
recombinant HIV-2 RT = recombinant HIV-2 RT (Human immunodeficiency virus type 2 subtype A, UniProt P04584); experiment: Anti-reverse transcriptase assay, HIV-2 RT; format: biochemical, HIV-2(ROD)
recombinant HIV-2 RT, sequence (P04584 613-1171 limits assumed): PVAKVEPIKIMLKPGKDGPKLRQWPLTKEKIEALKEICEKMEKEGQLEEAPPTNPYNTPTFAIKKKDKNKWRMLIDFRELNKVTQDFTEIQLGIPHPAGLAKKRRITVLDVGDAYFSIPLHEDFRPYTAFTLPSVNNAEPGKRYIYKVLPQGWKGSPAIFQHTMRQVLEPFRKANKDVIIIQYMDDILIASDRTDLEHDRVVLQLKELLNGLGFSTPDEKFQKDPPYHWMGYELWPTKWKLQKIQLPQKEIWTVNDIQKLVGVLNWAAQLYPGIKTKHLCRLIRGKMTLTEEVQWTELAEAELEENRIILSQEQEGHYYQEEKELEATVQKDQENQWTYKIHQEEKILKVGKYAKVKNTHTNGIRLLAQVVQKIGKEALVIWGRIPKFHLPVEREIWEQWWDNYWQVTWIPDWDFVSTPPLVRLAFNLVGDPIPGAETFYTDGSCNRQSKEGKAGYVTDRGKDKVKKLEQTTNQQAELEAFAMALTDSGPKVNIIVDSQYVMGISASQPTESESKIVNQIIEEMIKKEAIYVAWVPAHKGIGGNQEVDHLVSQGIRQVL
recombinant HIV-2 RT, sequence (P04584 613-1051 partner limits assumed): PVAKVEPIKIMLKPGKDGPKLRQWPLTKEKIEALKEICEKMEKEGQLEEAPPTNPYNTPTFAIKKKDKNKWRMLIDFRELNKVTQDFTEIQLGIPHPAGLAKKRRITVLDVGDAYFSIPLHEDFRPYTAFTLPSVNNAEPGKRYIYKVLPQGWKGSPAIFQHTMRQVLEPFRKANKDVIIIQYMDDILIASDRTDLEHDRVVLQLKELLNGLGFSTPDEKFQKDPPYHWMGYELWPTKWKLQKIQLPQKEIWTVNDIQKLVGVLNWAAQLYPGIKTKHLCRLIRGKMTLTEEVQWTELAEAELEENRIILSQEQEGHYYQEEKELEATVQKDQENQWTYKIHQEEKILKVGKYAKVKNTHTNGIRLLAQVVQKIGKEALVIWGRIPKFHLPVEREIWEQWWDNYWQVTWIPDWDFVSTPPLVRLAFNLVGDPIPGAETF
Summary of the method: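 Recombinant RT derived from HIV-2(ROD). Substrate was [8-3H]dGTP (2.5 μM) on poly(C).oligo(dG)12–18 (0.1 mM), with inhibitor at various concentrations. Incubated 37 °C for 30 min, then stopped with yeast RNA and trichloroacetic acid in Na4P2O7 and held on ice 30 min. Acid-insoluble radioactivity was counted; IC50 was the concentration giving 50% inhibition of RT activity.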

[3] = tested on: human T-lymphocyte (CEM) cells; conditions: mock-infected CEM cells; racemic mixture; ref [1]; cited from earlier work
HIV-2(ROD) = conditions: read-out: EC50 HIV-2(ROD); CEM cells; racemic mixture; ref [1]; cited from earlier work
HIV-1(IIIB) [4] = experiment: Inhibition of HIV-1; format: cell-based, Human immunodeficiency virus type 1; conditions: relative to 8

Compound: 2-Adamantan-1-ylmethyl-3-(2-dimethylaminoethyl)-thiazolidin-4-one [Compound 20]
- CC50 [1]: 43 ± 20.1 µM

Compound: Cc1cc(C)nc(N2C(=O)CSC2C23CC4CC(CC(C4)C2)C3)c1 (single isomer, unassigned) [levo isomer]
- fold less active than the (+)-isomer (anti-HIV-1 activity) (HIV-1(IIIB) [2]): more than 60 fold

- IC50 (recombinant HIV-2 RT): > 600 µM
Compound: Cc1cc(C)nc(N2C(=O)CS[C@@H]2C23CC4CC(CC(C4)C2)C3)c1 (single isomer, unassigned; (+)) [7 (R enantiomer), (+)-2-adamantan-1-yl-3-(4,6-dimethyl-pyridin-2-yl)-thiazolidin-4-one, reference compound]
- EC50 (HIV-1(IIIB) [2]): 0.178 µM

Compound: Cc1cc(C)nc(N2C(=O)CSC2C23CC4CC(CC(C4)C2)C3)c1 (stereo not shown) [Compound 7, 2-adamantan-1-yl-3-(4,6-dimethylpyridin-2-yl)-thiazolidin-4-one]
- EC50 (HIV-1(IIIB) [2]): 0.35 ± 0.175 µM
- CC50 [3]: 42 ± 8.1 µM
- EC50 (HIV-2(ROD)): > 12 µM

Compound: Cc1ccnc(N2C(=O)CSC2C23CC4CC(CC(C4)C2)C3)n1 (stereo not shown) [Compound 10, 2-Adamantan-1-yl-3-(4-methylpyrimidin-2-yl)-thiazolidin-4-one]
- fold reduction in antiviral potency (anti-HIV-1) (HIV-1(IIIB) [4]): 6 fold

Compound: Cc1cc(C)nc(N2C(=O)CSC2CC23CC4CC(CC(C4)C2)C3)n1 (stereo not shown) [Compound 12, 2-Adamantan-1-ylmethyl-3-(2,6-methylpyrimidin-2-yl)-thiazolidin-4-one]
- fold reduction in antiviral potency (anti-HIV-1) (HIV-1(IIIB) [4]): 13 fold

- IC50 (recombinant HIV-2 RT): ≥ 600 µM
Compound: O=C1CSC(c2c(Cl)cccc2Cl)N1CC12CC3CC(CC(C3)C1)C2 (stereo not shown) [Compound 24, 3-Adamantan-1-ylmethyl-2-(2,6-dichlorophenyl)-thiazolidin-4-one]

- IC50 (recombinant HIV-2 RT): > 600 µM
Compound: O=C1CSC(c2c(Cl)cccc2Cl)N1CCC12CC3CC(CC(C3)C1)C2 (stereo not shown) [Compound 25, 3-(2-Adamantan-1-ylethyl)-2-(2,6-dichlorophenyl)-thiazolidin-4-one]

- IC50 (recombinant HIV-2 RT): > 600 µM
Compound: O=C1CSC(c2c(F)cccc2F)N1CC12CC3CC(CC(C3)C1)C2 (stereo not shown) [Compound 28, 3-Adamantan-1-ylmethyl-2-(2,6-difluorophenyl)-thiazolidin-4-one]

- IC50 (recombinant HIV-2 RT): ≥ 600 µM
Compound: O=C1CSC(c2c(F)cccc2F)N1CCC12CC3CC(CC(C3)C1)C2 (stereo not shown) [Compound 29, 3-(2-Adamantan-1-ylethyl)-2-(2,6-difluorophenyl)-thiazolidin-4-one]
